Assay outcomes deposited in PubChem by Broad Institute.
The sample as a whole holds a higher share of hits than the screen did.
IDH1 mut inh: IDH1 R132H (human) inhibition; AID 624101; inhibition, % at 10 µM; O75874; 70,000 compounds, 0.18% hits; IDH1 R132H reductase, diaphorase/resazurin fluorescence, 60 min; in the data active means inhibition above about 34%; inconclusive means no clear call, values can overlap the other calls; inactive means below about 11%
Target sequence (O75874 whole entry R132H): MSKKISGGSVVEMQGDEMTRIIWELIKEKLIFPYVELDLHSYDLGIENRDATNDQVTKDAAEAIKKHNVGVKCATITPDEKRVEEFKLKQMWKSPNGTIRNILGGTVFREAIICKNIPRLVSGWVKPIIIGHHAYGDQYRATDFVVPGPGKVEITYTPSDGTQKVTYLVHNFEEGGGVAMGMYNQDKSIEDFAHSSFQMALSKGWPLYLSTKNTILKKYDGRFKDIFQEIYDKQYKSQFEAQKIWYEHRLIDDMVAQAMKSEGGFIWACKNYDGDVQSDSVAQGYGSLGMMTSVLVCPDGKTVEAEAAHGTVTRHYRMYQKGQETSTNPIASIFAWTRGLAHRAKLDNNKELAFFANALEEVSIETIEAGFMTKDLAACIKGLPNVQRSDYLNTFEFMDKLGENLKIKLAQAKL
KDM4C inh: inhibitors of human demethylase GASC-1 KDM4C. 96,000 compounds, 0.15% hits. inhibition, % at 12.5 µM. Q9H3R0. GST-KDM4C 2-372, H3K9me3 peptide, LANCE TR-FRET;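 active means mean replicate inhibition above about 25%, with at least 55% of replicates also reaching it, limit read from the data, passing the limit was not always enough; inconclusive means only one of those two conditions met; inactive means neither condition met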
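material = GST-tagged GASC-1 (JMJD2C) catalytic fragment, aa 2-372 | amount = enzyme final amount 10 nM | medium = HEPES buffer, pH 7.5, plus ascorbate | also added = H3K9me3 peptide substrate, Fe(II), 2-oxoglutarate | dosing = single dose | times = 30 min demethylation and 1 h detection at room temperature | detection = LANCE TR-FRET | read-out basis = Fall in 671/618 emission ratio as inhibition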
T cruzi growth-1: inhibitors of T. cruzi proliferation; T. cruzi beta-gal in NIH3T3, GalScreen luminescence, 90 h; 77,000 compounds, 5.9% hits; AID 624255; inhibition, % at 8.34 µM;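 active means mean inhibition above about 93%, with at least 55% of replicates each passing it, limit read from the data, passing the limit was not always enough; inconclusive means only one of those two conditions holds; inactive means neither condition holds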
T cruzi growth-2: Trypanosoma cruzi proliferation inhibition; T. cruzi beta-gal in NIH3T3, GalScreen luminescence, 90 h; shares compounds with T cruzi growth-1; inhibition, % at 8.35 µM; 5,600 compounds, 72% hits;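 active means mean replicate inhibition above about 95% and at least 55% of replicates individually reaching it, limit read from the data; inconclusive means only one of the two criteria is met; inactive means neither criterion is met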
T cruzi growth-3: blocks T. cruzi growth in NIH3T3 host cells; shares compounds with T cruzi growth-1; T. cruzi beta-gal in NIH3T3, GalScreen luminescence, 90 h; inhibition, % at 2.09 µM; 5,600 compounds, 21% hits; AID 651740;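 active means mean inhibition above about 95%, with at least 55% of replicates also reaching it, limit read from the data; inconclusive means meets just one of the two conditions; inactive means meets neither condition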
3T3 cytotox: NIH/3T3 (mouse) viability loss | shares compounds with T cruzi growth-1 | NIH/3T3 viability, CellTiter-Glo ATP luminescence, 90 h | cytotoxicity (signal decrease), % at 8.35 µM | 5,600 compounds, 14% hits;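 active means mean signal decrease across replicates above about 35% based on untreated-well scatter, with enough replicates individually passing, limit read from the data; inconclusive means no rule stated though some were filed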
NIH3T3 tox 2: cytotoxicity in mouse NIH/3T3 fibroblasts. shares compounds with T cruzi growth-1. NIH/3T3 viability, CellTiter-Glo ATP luminescence, 90 h. inhibition, % at 24.9 µM. 5,600 compounds, 56% hits. AID 651744;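 active means mean loss of cell viability signal at or above a set limit, and enough replicates individually reaching it; inconclusive means meets only the mean limit or only the replicate share; inactive means meets neither condition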
A number is an active result; - = inactive; ? = inconclusive; . = not tested or not shown.

SMILES	IDH1 mut inh	KDM4C inh	T cruzi growth-1	T cruzi growth-2	T cruzi growth-3	3T3 cytotox	NIH3T3 tox 2
CO[C@H]1CN(C)C(=O)c2ccc(NC(=O)Nc3ccccc3)cc2OC[C@H](C)N(C(C)=O)C[C@@H]1C	.	-	.	.	.	.	.
O=C(Nc1ccc(F)cc1)N1CCCCN2[C@H](CO)[C@H](c3ccc(C4=CCCCC4)cc3)[C@@H]2C1	.	-	118.2	106.5	98.1	-	63.0
O=C(C1CC1)N1CCCCN2[C@@H](CO)[C@H](c3ccc(C#CC4(O)CCCC4)cc3)[C@@H]2C1	.	.	-	.	.	.	.
O=C(CSc1n[nH]c(-c2ccccc2)n1)Nc1sc2c(c1C(=O)Nc1ccccc1)CCCC2	-	.	.	.	.	.	.
COc1ccc(C(=O)CC2(O)C(=O)N(Cc3ccc(C)cc3)c3ccc(Cl)cc32)cc1[N+](=O)[O-] (stereo unspecified)	-	.	.	.	.	.	.
COc1cc(Br)c(S(=O)(=O)NCCOc2ccc(C(C)(C)C)cc2)cc1OC	-	.	.	.	.	.	.
O=C(O)CCCCCC(=O)N/N=C/c1ccoc1	-	.	.	.	.	.	.
Cc1ccc(S(=O)(=O)Nc2ccc3c(c2)C(=O)N([C@@H](C)CO)C[C@@H](C)[C@@H](CN(C)S(=O)(=O)c2ccccc2)OCCCC[C@@H](C)O3)cc1	-	-	108	110	-	-	-
OC[C@@H]1[C@H](c2ccc(-c3ccccc3F)cc2)[C@@H]2CN(Cc3cccnc3)CCCCN12	.	-	-	.	.	.	.
CCc1csc(N2[C@@H](C#N)[C@@H](c3ccc(C#Cc4ccc(F)cc4)cc3)[C@@H]2CO)n1	.	-	-	.	.	.	.
COc1ccc(S(=O)(=O)N(C)C[C@H]2Oc3cc(C4=CCCC4)ccc3S(=O)(=O)N([C@@H](C)CO)C[C@H]2C)cc1	-	-	122	101	105	45	54
C[C@H]1CN([C@@H](C)CO)C(=O)c2cccc(NC(=O)Nc3ccc(F)cc3)c2O[C@@H]1CN(C)Cc1ccc(-c2ccccc2)cc1	-	-	-	.	.	.	.
N#C[C@H]1[C@@H](c2ccc(-c3ccc(F)cc3)cc2)[C@@H](CO)N1C(=O)Cc1ccccc1	.	-	-	.	.	.	.
O=S(=O)(Cc1ccccc1)N1CCCCN2[C@H](CO)[C@@H](c3ccc(-c4ccccc4)cc3)[C@@H]2C1	.	-	114	102	103	?	101
Cc1ccc(S(=O)(=O)N(C)CC(=O)Nc2ncc(C(F)(F)F)cc2Cl)cc1	-	.	.	.	.	.	.
C[C@@H]1CN([C@@H](C)CO)S(=O)(=O)c2ccc(-c3cccc(C#N)c3)cc2O[C@H]1CN(C)C(=O)c1ccccc1	-	-	-	.	.	.	.
O=C(CSC1CC(=O)N(c2ccccc2)C1=O)Nc1cccc(Br)c1 (stereo unspecified)	-	.	.	.	.	.	.
OC[C@H]1[C@H](c2ccc(C#CC3(O)CCCC3)cc2)[C@@H]2CN(Cc3cncnc3)CCCCN12	.	-	98	-	-	-	-
COc1ccccc1C#Cc1ccc2c(c1)O[C@H](CN(C)Cc1cccnc1)[C@@H](C)CN([C@@H](C)CO)S2(=O)=O	-	-	.	.	.	.	.
COc1cccc(-c2ccc3c(c2)O[C@@H](CN(C)C(=O)C2CC2)[C@@H](C)CN([C@H](C)CO)S3(=O)=O)c1	.	-	104.7	-	-	-	63.2
CC/C=C\C[C@@H]1C(=O)C=C[C@@H]1CCCCCCCC(=O)O	-	.	.	.	.	.	.
C[C@@H]1CN([C@H](C)CO)S(=O)(=O)c2ccc(C#Cc3ccccc3)cc2O[C@H]1CN(C)C(=O)Nc1ccccc1	.	-	122	109	-	37	50
COc1ccc(C#Cc2ccc3c(c2)O[C@@H](CN(C)C(=O)Nc2cccc(OC)c2)[C@@H](C)CN([C@H](C)CO)S3(=O)=O)cc1	.	-	-	.	.	.	.
C[C@@H]1CN([C@H](C)CO)C(=O)c2cccc(NC(=O)c3nc4ccccc4s3)c2O[C@@H]1CN(C)C(=O)Nc1ccc(C(F)(F)F)cc1	.	-	-	.	.	.	.
C[C@H](CO)N1C[C@H](C)[C@H](CN(C)Cc2ccc3c(c2)OCO3)Oc2c(NC(=O)Nc3ccc(C(F)(F)F)cc3)cccc2C1=O	-	-	103.1	107.9	102.6	-	103.5
SMILES	IDH1 mut inh	KDM4C inh	T cruzi growth-1	T cruzi growth-2	T cruzi growth-3	3T3 cytotox	NIH3T3 tox 2
Cc1cc(C)n(C(=O)c2ccc(COc3c(F)c(F)cc(F)c3F)o2)n1	-	.	.	.	.	.	.
C[C@@H]1CN([C@@H](C)CO)S(=O)(=O)c2ccc(C3=CCCC3)cc2O[C@@H]1CN(C)C(=O)C1CCCCC1	-	-	-	.	.	.	.
Cc1ccc(S(=O)(=O)Nc2ccc3c(c2)C(=O)N([C@@H](C)CO)C[C@H](C)[C@H](CN(C)S(=O)(=O)c2ccccc2)OCCCC[C@H](C)O3)cc1	.	-	111	106	-	-	-
CCCNC(=O)C[C@H]1CC[C@H]2[C@@H](COC[C@@H](O)CN2Cc2cccc(F)c2)O1	.	-	-	.	.	.	.
C[C@@H]1CN([C@@H](C)CO)C(=O)c2cccc(NC(=O)Nc3ccc(F)cc3)c2O[C@@H]1CN(C)Cc1ccc(Oc2ccccc2)cc1	.	-	-	.	.	.	.
C[C@H](CO)N1C[C@H](C)[C@@H](CN(C)Cc2cncnc2)Oc2cc(-c3ccncc3)ccc2S1(=O)=O	-	-	101	104	?	-	41
C[C@@H]1CN([C@H](C)CO)C(=O)c2cc(NC(=O)Nc3ccc(C(F)(F)F)cc3)ccc2O[C@@H](C)CCCCO[C@@H]1CN(C)S(=O)(=O)c1cccs1	-	-	-	.	.	.	.
COc1cccc(C(=O)Nc2ccc3c(c2)OC[C@H](C)N(CCc2ccccc2)C[C@@H](C)[C@@H](OC)CN(C)C3=O)c1	-	-	119	109	-	-	-
COc1ccccc1-c1ccc2n(c1=O)C[C@H]1[C@H](CO)[C@@H](C(=O)Nc3nccs3)N(CC3CC3)[C@@H]21	.	-	?	-	-	-	-
C[C@H](CO)N1C[C@H](C)[C@@H](CN(C)Cc2ccc(C(=O)Nc3ccccc3N)cc2)Oc2c(NC(=O)c3ccncc3)cccc2C1=O	.	-	?	102	-	-	25
COc1ccc(-c2ccc([C@H]3[C@H](C#N)N(C(=O)C4CC4)[C@H]3CO)cc2)cc1	.	-	-	.	.	.	.
C[C@H](CO)N1C[C@H](C)[C@H](CN(C)C(=O)Nc2cccc3ccccc23)Oc2ncc(-c3cccc(C(F)(F)F)c3)cc2C1=O	-	-	107	100	-	44	104
C[C@@H]1CN([C@@H](C)CO)C(=O)c2cc(NC(=O)Cc3cn(C)c4ccccc34)ccc2O[C@@H]1CN(C)Cc1ccc(Cl)c(Cl)c1	-	-	-	.	.	.	.
CC(C)(C)[S@](=O)N1Cc2cc(C(=O)NCCc3ccncc3)nc(-c3cccc(-c4ccc(C#N)cc4)c3)c2[C@@H]1CCO	-	-	97.0	112.3	-	46.1	38.5
O=C(CN(C1CCCCC1)S(=O)(=O)c1ccc(Cl)cc1)Nc1ccccc1F	-	.	.	.	.	.	.
COCC#Cc1ccc([C@@H]2[C@@H](CO)N3CCCCN(C(=O)CN(C)C)C[C@@H]23)cc1	.	-	99	-	-	-	-
CC(C)C#Cc1ccc2c(c1)O[C@@H](CN(C)C(=O)Nc1ccccc1)[C@H](C)CN([C@@H](C)CO)S2(=O)=O	.	-	.	.	.	.	.
CCC(=O)N1CC[C@@H]2[C@H]1c1cc(-c3ccccc3F)ccc1N(C)[C@H]2CO	.	-	-	.	.	.	.
Cc1ccc2nc(-c3ccc(NC(=O)[C@@H]4CCCC[C@@H]4C(=O)O)cc3)sc2c1	-	.	.	.	.	.	.
O=C(Nc1ccccc1)N1CCCCN2[C@H](CO)[C@H](c3ccc(C#Cc4ccccn4)cc3)[C@H]2C1	.	-	104	99	-	-	-
